# In article PMC3224645 (Purinergic Signalling, 2011):
# What was measured:
# [1] = system: N1S1 (rat hepatocellular carcinoma) cells; assay: [3H]-thymidine incorporation proliferation assay, N1S1; type: cell-based
# Procedure, shortened: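 N1S1 rat hepatoma cells, not serum-starved, were assayed in growth medium (RPMI 1640, 10% FBS, 2 mM L-glutamine, penicillin/streptomycin) at 1.5 × 10^4 cells/ml. […] Assays ran 24 h, or 48 h for experiments with EHNA (10 μM). [3H]-thymidine (1 μCi) was pulsed for the last 18 h, then cells were harvested and scintillation-counted.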
# hA3R [2] = target: T1, hA3R (Homo sapiens, UniProt P0DMS8); assay: cAMP accumulation assay; type: cell-based
# T1 sequence (P0DMS8 1-318): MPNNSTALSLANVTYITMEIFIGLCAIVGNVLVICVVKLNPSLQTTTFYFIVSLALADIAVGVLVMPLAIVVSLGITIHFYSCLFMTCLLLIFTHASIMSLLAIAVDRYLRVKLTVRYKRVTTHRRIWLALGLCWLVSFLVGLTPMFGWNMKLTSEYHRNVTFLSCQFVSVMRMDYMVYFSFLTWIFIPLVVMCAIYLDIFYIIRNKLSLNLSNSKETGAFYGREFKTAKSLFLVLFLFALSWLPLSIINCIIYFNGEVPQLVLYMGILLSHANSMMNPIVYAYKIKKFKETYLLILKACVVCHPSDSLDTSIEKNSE
# [3] = system: LNCaP (human prostate carcinoma) cells; assay: [3H]-thymidine incorporation proliferation assay, LNCaP; type: cell-based; conditions: for effect on LNCaP proliferation: 24 h
# Procedure, shortened: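 LNCaP cells were kept in RPMI 1640 with 10% FBS, then serum-starved for 18 h and assayed as monolayers in RPMI with 1% FBS at 1.5 × 10^4 cells/ml. […] Assays ran 24 h, or 48 h for experiments with EHNA (10 μM). [3H]-thymidine (1 μCi) was added for the last 18 h, then cells were harvested and counted. Three experiments in triplicate.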
# [4] = system: breast cancer cell lines lacking A3R mRNA; conditions: concentrations between 10 and 100 μM (500 μM for adenosine); cited from earlier work
# rat A3R = target: T2, rat A3R (Rattus norvegicus, UniProt P28647); assay: Radioligand binding, [125I]-AB-MECA displacement on RBL-2H3 cell membranes
# T2 sequence (P28647 1-320): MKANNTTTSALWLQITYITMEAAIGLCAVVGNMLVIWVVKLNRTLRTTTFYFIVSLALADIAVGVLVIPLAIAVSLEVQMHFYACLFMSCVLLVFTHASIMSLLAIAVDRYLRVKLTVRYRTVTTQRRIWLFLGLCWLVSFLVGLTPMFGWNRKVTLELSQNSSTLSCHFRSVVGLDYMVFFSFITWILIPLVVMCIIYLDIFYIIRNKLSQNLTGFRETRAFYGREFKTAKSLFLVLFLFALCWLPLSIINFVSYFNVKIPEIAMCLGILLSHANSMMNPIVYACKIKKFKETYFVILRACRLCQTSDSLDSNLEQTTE
# [5] = in the first 4 h, mostly in metabolized form; cited from earlier work
# HL-60 = conditions: 30 μM, in the presence of MRS1523 (10 μM) or MRS1220 (5 μM); cited from earlier work
# MOLT-4 = conditions: 30 μM, in the presence of MRS1523 (10 μM) or MRS1220 (5 μM); cited from earlier work
# [6] = phase I clinical studies; cited from earlier work
# LNCaP cells = assay: LNCaP proliferation with IPA in the presence of A3R antagonist MRS1523; type: cell-based, human
# hA3R [7] = target: T1, hA3R; conditions: cited from earlier work
smiles,measurement,setting,value
CCCCCC[C@@H]([C@@H](C)O)n1cnc2c(N)ncnc21 (racemic) [EHNA],basal growth inhibition of N1S1 cells,"[1]; EHNA 10 μM alone, without adenosine",22%
"Nc1ncnc2c1ncn2[C@@H]1O[C@H](CO)[C@@H](O)[C@H]1O [1a, Adenosine]",effect of ADA on the agonist's inhibition of cAMP production,hA3R [2]; agonist 10 μM + ADA 0.8 IU/ml,abolished the effect
same,inhibition of forskolin-stimulated cAMP production,hA3R [2]; agonist at 10 μM,inhibited cAMP production to a similar extent
same,effect on LNCaP proliferation,[3]; 25 μM,no effect
same,effect of EHNA on the adenosine effect in LNCaP,"[3]; adenosine 25 μM + EHNA 10 μM, data not shown",did not increase the adenosine effect
same,effect on N1S1 proliferation,[1]; 25 μM,only a modest effect
same,effect on N1S1 proliferation in the presence of EHNA,[1]; adenosine 25 μM + EHNA 10 μM,almost full growth inhibition
same,antiproliferative effect on breast cancer cell lines lacking A3R mRNA,[4],had antiproliferative effects
"CC(C)=CCNc1ncnc2c1ncn2[C@@H]1O[C@H](CO)[C@@H](O)[C@H]1O [1b, N^6-(2-isopentenyl)-adenosine]",Ki,rat A3R,4.69 ± 0.2 µM
same,fraction excreted in urine,[5],more than 50%
Nc1nc(Cl)nc2c1ncn2[C@@H]1O[C@H](CO)[C@@H](O)[C@H]1O [2-chloro-adenosine],antiproliferative effect on breast cancer cell lines lacking A3R mRNA,[4],had antiproliferative effects
Nc1ncnc2c1ncn2[C@@H]1O[C@H](CO)C[C@H]1O [3′-deoxyadenosine],antiproliferative effect on breast cancer cell lines lacking A3R mRNA,[4],had antiproliferative effects
"CNC(=O)[C@H]1O[C@@H](n2cnc3c(NCc4cccc(I)c4)nc(Cl)nc32)[C@H](O)[C@@H]1O [Cl-IB-MECA, 2-chloro-N ^6-(3-iodobenzyl)adenosine-5′-N-methylcarboxamide]",effect on LNCaP proliferation,[3]; 0.01–10 μM,inhibited proliferation
same,effect on N1S1 proliferation,"[1]; 0.01–10 μM, 24 h",inhibited proliferation
same,growth of HL-60,HL-60,inhibited growth
same,growth of MOLT-4,MOLT-4,inhibited growth
same,antiproliferative effect on breast cancer cell lines lacking A3R mRNA,[4],had antiproliferative effects
CNC(=O)[C@H]1O[C@@H](n2cnc3c(NCc4cccc(I)c4)ncnc32)[C@H](O)[C@@H]1O [IB-MECA],tolerability,[6],tolerated very well
same,antiproliferative effect on breast cancer cell lines lacking A3R mRNA,[4],had antiproliferative effects
CCCOC(=O)c1c(-c2ccccc2)nc(CC)c(C(=O)SCC)c1CCC [MRS1523],blockade of the antiproliferative effect of IPA on LNCaP,"LNCaP cells; IPA 1 μM, MRS1523 0.01–1 μM","small, although still significant at higher concentrations"
same,blockade of the antiproliferative effect of IPA on LNCaP,"LNCaP cells; IPA 10 μM, MRS1523 0.01–1 μM",no effect
same,blockade of the antiproliferative effect of IPA on LNCaP,"LNCaP cells; MRS1523 0.1 and 1 μM, IPA 0.01 and 0.1 μM",prevented the antiproliferative effect
same,affinity for the hA3R compared to IPA,hA3R [7],approximately sixfold higher
COc1ccccc1NC(=O)Nc1nc(-c2cccnc2)nc2ccccc12 [VUF5574],"inhibition by the antagonist of cAMP modulation by adenosine, IPA and Cl-IB-MECA","hA3R [2]; agonists 10 μM, VUF5574 1 μM or 10 μM",largely and significantly inhibited
